Published values collected from several papers.
Compare with care: the assays were run in different laboratories.
Target: Serine/threonine-protein kinase PLK3 (PLK3, Homo sapiens, UniProt Q9H4B4)

With `O=C(NCCCN1CCOCC1)c1ccc(Nc2ncc(Cl)c(-c3ccc(Cl)s3)n2)cc1` the remaining binding was 7.8% (binding, competition with immobilised ligand; 1 µM).
For `C[C@@H]1CN(c2cc(-c3n[nH]c4ccc(OC5(C)CC5)cc34)ncn2)C[C@H](C)O1`, the remaining binding was 84% (cell-free assay, competition with immobilised ligand; 0.1 µM).
`O=C(NCCCN1CCOCC1)c1ccc(Nc2nccc(-c3cc4ccccc4s3)n2)cc1` has a remaining binding of 42% (binding, competition with immobilised ligand; 1 µM).
`CS(=O)(=O)c1cc(C2(NC(=O)c3cncc4c3cnn4-c3ccc(F)cc3)CC2)ccn1` has a remaining binding of 68% (cell-free assay, competition with immobilised ligand; 1 µM).
`C[C@@H]1CN(c2ccc3ncc(-c4ccc5[nH]nc(C6CC6)c5c4)n3n2)C[C@H](C)O1` gave a remaining binding of 98% (binding, competition with immobilised ligand; 0.5 µM).
For `COc1cnc(Nc2cccc(S(N)(=O)=O)c2)nc1N1CCN(c2ccccc2)C(=O)C1`, the remaining binding was 63% (binding, competition with immobilised ligand; 1 µM).
With `COc1ccnn2ncc(-c3ccnc(N(C)C)n3)c12` the remaining binding was 75% (binding; 1 µM).
For `O=C(O)c1cc(-c2ccc(C3CCNCC3)cc2)c2ccc(-c3ccc(C(F)(F)F)cc3)cc2c1`, the remaining binding was 100% (cell-free assay, competition with immobilised ligand; 1 µM).
With `COc1cnc(Nc2cccc(S(N)(=O)=O)c2)nc1N1CCN(c2ccccc2)CC1` the remaining binding was 95% (binding, competition with immobilised ligand; 1 µM).
`C[C@H](NC(=O)c1cnc2n1[C@](C)(Cc1ccc(C#N)cc1)C(=O)N2c1cc(Cl)c(F)c(Cl)c1)C(=O)NC1(c2ccccn2)CC1` has a remaining binding of 81% (cell-free assay, competition with immobilised ligand; 1 µM).
For `Cc1cnc(Nc2ccc(C(=O)N3CCC(N4CCCC4)CC3)cc2)nc1-c1cc2ccccc2s1`, the remaining binding was 42% (binding, competition with immobilised ligand; 1 µM).
`c1cnn2ncc(-c3ccnc(N4CCC45COC5)n3)c2c1` gave a remaining binding of 79% (binding; 1 µM).
`C[C@@H](c1ccc(-n2cnc3c(N)ncnc32)cc1)N1CCc2nn(C)c(Cc3ccccc3)c2C1=O` gave a remaining binding of 76% (binding, competition with immobilised ligand; 0.1 µM).
`CCN1CCN(Cc2ccc(C(=O)Nc3ccc(C)c(Oc4ccc5c(c4)CC(=O)N5)c3)cc2C(F)(F)F)CC1` has a remaining binding of 100% (binding, competition with immobilised ligand; 1 µM).
`CN(C)c1ncnc(-c2ccc3nc(Nc4cc(CN5CCN(C(=O)CC(F)(F)F)CC5)ccn4)[nH]c3c2)c1Cl` gave a remaining binding of 100% (cell-free assay, competition with immobilised ligand; 1 µM).
For `c1cncc(-c2cccc(Nc3nccc(NC4CCCCC4)n3)c2)c1`, the remaining binding was 78% (binding, competition with immobilised ligand; 10 µM).
With `C[C@H]1CCN(c2nccc(-c3cnn4ncccc34)n2)C1` the remaining binding was 75% (binding; 1 µM).
`O=C(NCC1CCOCC1)c1n[nH]cc1NC(=O)c1c(F)cccc1F` has a remaining binding of 89% (binding, competition with immobilised ligand; 1 µM).
The remaining binding of `CN(C)c1nccc(-c2cnn3ncccc23)n1` is reported as 83% (binding; 1 µM).
With `CCOCCn1cc(C(=O)Nc2ccc(-n3nc(-c4cccnc4)cc3C(F)(F)F)cn2)ccc1=O` the remaining binding was 84% (cell-free assay, competition with immobilised ligand; 1 µM).
The remaining binding of `N[C@H]1CCN(c2nccc(-c3cnn4ncccc34)n2)C1` is reported as 83% (binding; 1 µM).
`CC(C)(C)c1ccc(-c2nc(CBr)nn2-c2cccc(O)c2)cc1` has a remaining binding of 98% (cell-free assay, competition with immobilised ligand; 10 µM).
For `CN(C)c1nccc(-c2cnc3ncccn23)n1`, the remaining binding was 66% (binding; 1 µM).
With `O=C(Nc1cccnn1)N1CC(C/C=C/c2cncc(Oc3ccc(C(F)(F)F)cn3)n2)C1` the remaining binding was 80% (cell-free assay, competition with immobilised ligand; 1 µM).
